The values that follow come from ChEMBL document CHEMBL1687708, “Efficacy of oritavancin in a murine model of Bacillus anthracis spore inhalation anthrax” (Antimicrob Agents Chemother, 2008).

≈ marks a conversion by molar mass, not a printed value.

In general, MIC refers to the least concentration at which growth counts as inhibited. A lower MIC goes with greater potency.

Common to all, as to assay type: functional
Experiment [1] relates to Bacillus cereus. Kind of experiment: Antimicrobial activity against Bacillus cereus ATCC 4342 by broth microdilution method. The procedure, abridged:
(§1)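 B. cereus ATCC 4342 went through stepwise selection for 20 cycles in cation-adjusted Mueller-Hinton broth with doubling drug dilutions. Each cycle was seeded from the previous day's 0.5× MIC wells, in two independent rounds per drug. Selectants showing a fourfold or greater MIC rise were passaged 5 days without drug. Their MICs were then read alongside the parent strain. Oritavancin assays carried 0.002% polysorbate 80 throughout.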
A general note: In broth dilution the organism is exposed to a series of concentrations in liquid medium.

Experiment [2] has as its system Bacillus cereus. The experiment is described as follows: Antimicrobial activity against Bacillus cereus ATCC 4342 selected after 20 daily cycles of drug selection followed by 5 days of nonselective growth by broth microdilution method. To be noted: ATCC 4342, 120 h. The procedure, abridged: as §1
Experiment [3] concerns Bacillus cereus. Kind of experiment: Ratio of MIC for Bacillus cereus ATCC 4342 selected after 20 daily cycles of drug selection followed by 5 days of nonselective growth to MIC for Bacillus cereus ATCC 4342. The procedure, abridged: as §1

With `CC1(C)S[C@@H]2[C@H](NC(=O)Cc3ccccc3)C(=O)N2[C@H]1C(=O)O` [PENICILLIN G], the results for the MIC in the experiment with Bacillus cereus [1] and with Bacillus cereus [2] were 0.008 µg/mL (≈ 0.0239 µM) and greater than 0.06 µg/mL, respectively. The Ratio in the experiment on Bacillus cereus [3] was greater than 8.
Take `CO[C@H]1/C=C/O[C@@]2(C)Oc3c(C)c(O)c4c(O)c(c(/C=N/N5CCN(C)CC5)c(O)c4c3C2=O)NC(=O)/C(C)=C\C=C\[C@H](C)[C@H](O)[C@@H](C)[C@@H](O)[C@@H](C)[C@H](OC(C)=O)[C@@H]1C` [RIFAMPIN]: the MIC against Bacillus cereus [1] amounted to 0.03 µg/mL (≈ 0.0365 µM); against Bacillus cereus [2], 0.25 µg/mL (≈ 0.304 µM). In the experiment with Bacillus cereus [3], the Ratio is listed as 8.
